ChEMBL document CHEMBL2424526, “Thrombin inhibitory activity of some polyphenolic compounds” (Med Chem Res, 2013)
The source made the active and inactive calls. The rule behind the calls is not given here.

What was measured:
Prothrombin [1] = biological target: T1, Prothrombin (Homo sapiens, UniProt P00734); assay: Inhibition of human thrombin amidolytic activity using D-Phe-Pip-Arg-pNA as substrate at 0.1 to 1000 uM preincubated for 10 mins followed by substrate addition measured every 12 secs for 10 mins by spectrophotometric analysis
Method in brief: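 Human plasma thrombin (17.6 nM in 50 mM TBS pH 7.4) preincubated 10 min at 37 °C with compound (from 10 mM stocks in 50% DMSO; final DMSO 5%, final thrombin 15.8 nM), then added to 3 mM D-Phe-Pip-Arg-pNA stock.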

Prothrombin [2] = biological target: T1, Prothrombin; assay: Inhibition of human thrombin assessed as inhibition of fibrinogen gamma-gamma chain formation at IC50 after 15 mins by SDS-PAGE analysis
Method in brief: (§1)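 Fibrinogen isolated from human plasma, containing factor XIII (3 mg/ml in 50 mM TBS, 5 mM CaCl2), mixed with thrombin (final 10.4 nM) that was preincubated with compound. Incubated at 37 °C and stopped at 5, 15 or 30 min with urea/SDS/β-mercaptoethanol buffer. Run on 7.5 % SDS-PAGE with Coomassie stain. Aα, γ, γ–γ dimer and α-polymer bands scored.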

Prothrombin [3] = biological target: T1, Prothrombin; assay: Inhibition of human thrombin assessed as response unit at 1000 uM by BIAcore analysis
Method in brief: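 Thrombin amine-coupled on a CM5 chip (NHS/EDC, acetate pH 6.0), 25 °C, PBS pH 7.4 running buffer. Polyphenol (100 μl) injected for 600 s at 10 μl/min, followed by 200 s PBS dissociation. Bound level read in RU. Channel regenerated with 0.1 M NaOH and 0.1 M HCl.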

Prothrombin [4] = biological target: T1, Prothrombin; assay: Inhibition of human thrombin assessed as decrease in platelet aggregation preincubated for 10 mins measured for 10 mins by dual channel chrono-log aggregometric analysis
Method in brief: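 Gel-filtered (BSA–Sepharose 2B) human platelets at 1.5 × 10^5/μl in modified Tyrode's buffer pH 7.4, prewarmed 5 min at 37 °C with stirring. Thrombin (final 2.4 nM) preincubated 10 min at 37 °C with compound, then added. Turbidimetric aggregation recorded 10 min (0.77 % DMSO final). Result given as % of control; eight independent experiments in duplicate.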

Prothrombin [5] = biological target: T1, Prothrombin; conditions: 5 uM
Prothrombin [6] = biological target: T1, Prothrombin; assay: Inhibition of human thrombin assessed as inhibition of band decaying corresponding to fibrinogen gamma chains at IC50 after 30 mins by SDS-PAGE analysis; method in brief: as §1
Prothrombin [7] = biological target: T1, Prothrombin; assay: Inhibition of human thrombin assessed as inhibition of fibrinogen alpha polymer formation at IC50 after 15 mins by SDS-PAGE analysis; method in brief: as §1
Prothrombin [8] = biological target: T1, Prothrombin; assay: Competitive inhibition of human thrombin using D-Phe-Pip-Arg-pNA as substrate preincubated for 10 mins followed by substrate addition measured every 12 secs for 10 mins by Lineweaver-Burk plot analysis
Prothrombin [9] = biological target: T1, Prothrombin; assay: Inhibition of human thrombin assessed as inhibition of fibrinogen gamma-gamma chain formation at IC50 after 5 mins by SDS-PAGE analysis; method in brief: as §1
Prothrombin [10] = biological target: T1, Prothrombin; assay: Inhibition of human thrombin assessed as inhibition of fibrinogen alpha-polymer formation at IC50 after 5 mins by SDS-PAGE analysis; method in brief: as §1
Prothrombin [11] = biological target: T1, Prothrombin; assay: Inhibition of human thrombin assessed as inhibition of band decaying corresponding to fibrinogen Aalpha chains at IC50 after 30 mins by SDS-PAGE analysis; method in brief: as §1
Prothrombin [12] = biological target: T1, Prothrombin; assay: Inhibition of human thrombin assessed as inhibition of fibrinogen polymerization preincubated for 10 mins followed by fibrionogen addition measured for 20 mins
Method in brief: (§2)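 Thrombin preincubated with compound 10 min at 37 °C, then added (final 10.4 nM) to human fibrinogen (3 mg/ml) in 50 mM TBS with 5 mM CaCl2, pH 7.4. Turbidity at 595 nm read every 12 s for 20 min at 37 °C. Vmax expressed as % of solvent control; 12 independent experiments in duplicate.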

Prothrombin [13] = biological target: T1, Prothrombin; assay: Inhibition of human thrombin amidolytic activity using D-Phe-Pip-Arg-pNA as substrate preincubated for 10 mins followed by substrate addition measured every 12 secs for 10 mins by spectrophotometric analysis
Prothrombin [14] = biological target: T1, Prothrombin; conditions: 150 to 1000 uM
Prothrombin [15] = biological target: T1, Prothrombin; assay: Inhibition of human thrombin assessed as equilibrium association constant at 50 to 1000 uM by BIAcore analysis
Prothrombin [16] = biological target: T1, Prothrombin; conditions: 150 to 1000 uM; remark: listed apart in the source
Prothrombin [17] = biological target: T1, Prothrombin; conditions: 50 to 1000 uM
Prothrombin [18] = biological target: T1, Prothrombin; conditions: 75 to 750 uM
Prothrombin [19] = biological target: T1, Prothrombin; assay: Inhibition of human thrombin assessed as inhibition of fibrinogen alpha-polymer formation at 250 uM after 15 mins by SDS-PAGE analysis
Method in brief: (§3)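 Thrombin preincubated 10 min at 37 °C with compound, then mixed with human fibrinogen (3 mg/ml, containing factor XIII) in 50 mM TBS with 5 mM CaCl2; final thrombin 10.4 nM, 37 °C. Stopped at 5, 15, 30 min with urea/SDS/β-mercaptoethanol buffer. Run on 7.5% SDS-PAGE, Coomassie stained, scored for γ–γ dimer and α-polymer bands.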

Prothrombin [20] = biological target: T1, Prothrombin; assay: Inhibition of human thrombin assessed as inhibition of fibrinogen gamma-gamma chain formation at 250 uM after 5 mins by SDS-PAGE analysis; method in brief: as §3
Prothrombin [21] = biological target: T1, Prothrombin; assay: Inhibition of human thrombin assessed as inhibition of fibrinogen alpha-polymer formation at 250 uM after 5 mins by SDS-PAGE analysis; method in brief: as §3
[22] = biological target: Urokinase-type plasminogen activator (Homo sapiens, UniProt P00749); assay: Inhibition of urokinase amidolytic activity (unknown origin)
Prothrombin [23] = biological target: T1, Prothrombin; assay: Inhibition of human thrombin assessed as inhibition of fibrinogen gamma-gamma chain formation at 250 uM after 15 mins by SDS-PAGE analysis; method in brief: as §3
Prothrombin [24] = biological target: T1, Prothrombin; assay: Inhibition of human thrombin assessed as decrease in platelet aggregation at 25 to 250 uM preincubated for 10 mins measured for 10 mins by dual channel chrono-log aggregometric analysis
Method in brief: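 Human plasma thrombin (17.6 nM in 50 mM TBS, pH 7.4) preincubated 10 min at 37 °C with compound from 50% DMSO stock (9:1 v/v). Added to gel-filtered human platelets in modified Tyrode's buffer (1.5 × 10^5/μl), pre-warmed 5 min at 37 °C with stirring; final thrombin 2.4 nM, DMSO 0.77%. Turbidimetric aggregation followed for 10 min. Given as % of solvent control; eight independent experiments in duplicate.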

Prothrombin [25] = biological target: T1, Prothrombin; assay: Inhibition of human thrombin assessed as inhibition of fibrinogen polymerization at 1000 uM preincubated for 10 mins followed by fibrionogen addition measured for 20 mins
Method in brief: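 Thrombin preincubated 10 min at 37 °C with compound, then added to human fibrinogen (3 mg/ml) in 50 mM TBS, 5 mM CaCl2, pH 7.4; final thrombin 10.4 nM. Turbidity at 595 nm read every 12 s for 20 min at 37 °C. Vmax expressed as % of solvent control; mean ± SD of 12 independent experiments in duplicate.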

Prothrombin [26] = biological target: T1, Prothrombin; assay: Inhibition of thrombin (unknown origin) assessed as hydrolysis of N-benzoyl-phenylalanylvalyl-arginine-paranitroanilide
Trypsin = Trypsin (Homo sapiens, UniProt P07477+P07478+P35030); assay: Inhibition of trypsin amidolytic activity (unknown origin); type: protein assay
Prothrombin [27] = biological target: T1, Prothrombin; conditions: 125 to 1000 uM
Prothrombin [28] = biological target: T1, Prothrombin; conditions: 125 to 1000 uM; remark: listed apart in the source
Prothrombin [29] = biological target: T1, Prothrombin; assay: Inhibition of human thrombin assessed as inhibition of fibrinogen alpha-polymer formation at 15 uM after 5 mins by SDS-PAGE analysis; method in brief: as §1
Prothrombin [30] = biological target: T1, Prothrombin; assay: Inhibition of human thrombin assessed as inhibition of fibrinogen gamma-gamma chain formation at 15 uM after 5 mins by SDS-PAGE analysis; method in brief: as §1
Prothrombin [31] = biological target: T1, Prothrombin; assay: Inhibition of human thrombin assessed as inhibition of band decaying corresponding to fibrinogen Aalpha chains at 15 uM after 5 mins by SDS-PAGE analysis; method in brief: as §1
Prothrombin [32] = biological target: T1, Prothrombin; assay: Inhibition of human thrombin assessed as inhibition of fibrinogen polymerization at 50 uM preincubated for 10 mins followed by fibrionogen addition measured for 20 mins; method in brief: as §2
Prothrombin [33] = biological target: T1, Prothrombin; assay: Inhibition of human thrombin assessed as inhibition of band decaying corresponding to fibrinogen gamma chains at 15 uM after 5 mins by SDS-PAGE analysis; method in brief: as §1

O=C(O)/C=C/c1ccc(O)cc1
inhibition (Prothrombin [1]): inactive

O=C(O)Cc1ccc(O)cc1
inhibition (Prothrombin [1]): inactive

O=C(/C=C/c1ccc(O)c(O)c1)O[C@@H]1C[C@](O)(C(=O)O)C[C@@H](O)[C@H]1O
inhibition (Prothrombin [1]): inactive

Oc1cc(O)c2cc(O)c(-c3ccc(O)c(O)c3)[o+]c2c1
inhibition (Prothrombin [2]): inactive
RU (Prothrombin [3]): 2250
inhibition (Prothrombin [4]): Dose-dependent effect
inhibition (Prothrombin [5]): Active
inhibition (Prothrombin [6]): inactive
inhibition (Prothrombin [7]): inactive
inhibition (Prothrombin [8]): Active
inhibition (Prothrombin [9]): Active
inhibition (Prothrombin [10]): Active
inhibition (Prothrombin [11]): inactive
inhibition (Prothrombin [12]): Dose-dependent effect
inhibition (Prothrombin [13]): Dose-dependent effect

Oc1cc(O)c2c(c1)O[C@H](c1ccc(O)c(O)c1)[C@H](O)C2
inhibition (Prothrombin [14]): inactive
Ka (Prothrombin [15]): 1.92 ×10² /M
inhibition (Prothrombin [8]): Active
inhibition (Prothrombin [12]): inactive
inhibition (Prothrombin [13]): Dose-dependent effect
inhibition (Prothrombin [16]): inactive

Oc1cc(O)c2c(c1)O[C@H](c1ccc(O)c(O)c1)[C@H](O)[C@H]2c1c(O)cc(O)c2c1O[C@H](c1ccc(O)c(O)c1)[C@H](O)C2
inhibition (Prothrombin [1]): inactive

OC[C@H]1O[C@@H](Oc2cc3c(O[C@@H]4O[C@H](CO)[C@@H](O)[C@H](O)[C@H]4O)cc(O)cc3[o+]c2-c2ccc(O)c(O)c2)[C@H](O)[C@@H](O)[C@@H]1O
inhibition (Prothrombin [17]): inactive
Ka (Prothrombin [15]): 1.15 ×10² /M
inhibition (Prothrombin [18]): inactive
inhibition (Prothrombin [12]): inactive
inhibition (Prothrombin [13]): Dose-dependent effect

COc1cc(C2Oc3cc([C@H]4Oc5cc(O)cc(O)c5C(=O)[C@@H]4O)ccc3OC2CO)ccc1O (some centres undefined) [SILIBININ]
inhibition (Prothrombin [19]): inactive
RU (Prothrombin [3]): 1420
inhibition (Prothrombin [20]): Active
inhibition (Prothrombin [21]): Active
Ka (Prothrombin [15]): 5.39 ×10⁴ /M
IC50 [22]: 21 µM
inhibition (Prothrombin [8]): Active
inhibition (Prothrombin [23]): inactive
inhibition (Prothrombin [24]): Active
inhibition (Prothrombin [25]): Active
IC50 (Prothrombin [26]): 20.9 µM
IC50 (Trypsin): 3.7 µM
inhibition (Prothrombin [12]): Dose-dependent effect
inhibition (Prothrombin [13]): Dose-dependent effect

O=C(O)c1cc(O)c(O)c(O)c1
inhibition (Prothrombin [1]): inactive

C[C@@H]1O[C@@H](O[C@H]2[C@H](Oc3cc(O)c4c(c3)O[C@H](c3ccc(O)cc3)CC4=O)O[C@H](CO)[C@@H](O)[C@@H]2O)[C@H](O)[C@H](O)[C@H]1O
inhibition (Prothrombin [1]): inactive

O=C1C[C@@H](c2ccc(O)cc2)Oc2cc(O)cc(O)c21
inhibition (Prothrombin [1]): inactive

Oc1cc(O)c2c(c1)O[C@H](c1ccc(O)c(O)c1)[C@@H](O)C2
inhibition (Prothrombin [27]): inactive
Ka (Prothrombin [15]): 2.03 ×10⁴ /M
inhibition (Prothrombin [8]): Active
inhibition (Prothrombin [28]): inactive
inhibition (Prothrombin [12]): inactive
inhibition (Prothrombin [13]): Dose-dependent effect

O=c1c(-c2ccc(O)cc2)coc2cc(O)cc(O)c12
inhibition (Prothrombin [1]): inactive

COc1ccc([C@@H]2CC(=O)c3c(O)cc(O)cc3O2)cc1O
inhibition (Prothrombin [1]): inactive

C[C@@H]1O[C@@H](OC[C@H]2O[C@@H](Oc3c(-c4ccc(O)c(O)c4)oc4cc(O)cc(O)c4c3=O)[C@H](O)[C@@H](O)[C@@H]2O)[C@H](O)[C@H](O)[C@H]1O
inhibition (Prothrombin [1]): inactive

COc1ccc([C@@H]2CC(=O)c3c(O)cc(O[C@@H]4O[C@H](CO[C@@H]5O[C@@H](C)[C@H](O)[C@@H](O)[C@H]5O)[C@@H](O)[C@H](O)[C@H]4O)cc3O2)cc1O
inhibition (Prothrombin [1]): inactive

O=c1c(O)c(-c2ccc(O)c(O)c2)oc2cc(O)cc(O)c12 [QUERCETIN]
inhibition (Prothrombin [2]): inactive
RU (Prothrombin [3]): 1880
inhibition (Prothrombin [4]): Dose-dependent effect
inhibition (Prothrombin [6]): inactive
inhibition (Prothrombin [29]): Active
Ka (Prothrombin [15]): 2.59 ×10⁷ /M
IC50 [22]: 12.1 µM
inhibition (Prothrombin [30]): Active
inhibition (Prothrombin [7]): inactive
inhibition (Prothrombin [8]): Active
inhibition (Prothrombin [9]): Active
inhibition (Prothrombin [10]): Active
inhibition (Prothrombin [11]): inactive
IC50 (Prothrombin [26]): 30 µM
inhibition (Prothrombin [31]): Active
IC50 (Trypsin): 15.4 µM
inhibition (Prothrombin [12]): Dose-dependent effect
inhibition (Prothrombin [13]): Dose-dependent effect
inhibition (Prothrombin [32]): Active
inhibition (Prothrombin [33]): Active
